Assay outcomes deposited in PubChem BioAssay by several laboratories.
Yeast growth inh: chemicals that inhibit yeast BB579 growth in restrictive medium (lifespan-shortening candidates); S. cerevisiae BB579 growth, OD615, 48 h; inhibition, % at 10 µM; 140,000 compounds, 0.51% hits; AID 804;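 active means inhibition above a set limit, 3 SD over the mean compound inhibition, cut at about 44% in these data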
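System: Saccharomyces cerevisiae DeaD strain BB579, replicative lifespan model yeast. Buffer or medium: restrictive glucose-based CSMM-D medium. Doses: one dose, 10 µM compound with 0.25% DMSO. Timing: 4 h preincubation and 48 h exposure at 30 °C. Detection: turbidity as optical density at 615 nm. Benchmarks: amphotericin B 10 µg/mL, positive.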
MT stabilize HCS: microtubule stabilization, imaging screen. % tubulin-high responders, % at 10 µM. 200,000 compounds, 0.83% hits. HeLa tubulin immunostaining HCS, 24 h; share of cells brighter than vehicle mean+2SD;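 active means plate Z-score above 3 for both tubulin-high and condensed-nucleus cell shares, with cell loss under 80%, at 10 µM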;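 further: anti alpha tubulin signal scored within the nucleus-defined area of each cell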
HMGR II inh: E. faecalis class II HMG-CoA reductase inhibition. purified E. faecalis HMGR, NADPH absorbance 340 nm kinetic. inhibition, % at 10 µM. 190,000 compounds, 0.41% hits. AID 1066;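 active means inhibition above a set limit, the median over all tested compounds plus 3 SD, cut at about 9.5% in these data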;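 further: enzyme runs in reverse so mevalonate oxidation gives rising NADPH absorbance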
Yeast life ext: yeast lifespan extension; S. cerevisiae growth with nicotinamide, OD615; deaD strain in restrictive glucose medium; inhibition of the nicotinamide effect, % at 10 µM; 130,000 compounds, 0.68% hits; AID 775;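 active means inhibition above a set limit, placed 3 SD over the median of all compounds, cut at about 26% in these data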
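Assay system: engineered S. cerevisiae DeaD replicative-lifespan strain, galactose-grown log-phase cells; medium: restrictive CSMM-D dextrose medium; also added: nicotinamide, 1.5 mM, co-present with compound; schedule: 48 h compound exposure at 30 °C, humidified; detection: absorbance at 615 nm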
bCat nuc transl: alters nuclear translocation of beta-catenin in HeLa cells. immunofluorescence imaging. nuclear translocation activity, % at 5 µM. 190,000 compounds, 0.3% hits. AID 1665;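 active means nuclear translocation activity above 50% at 5 µM, with a well cell count of 50 or more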;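 further: per-cell ratio of nuclear to cytoplasmic median beta-catenin stain intensity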
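Test system: human HeLa cell line; Doses: 5 µM primary, 0.02–20 µM confirmation; Incubation: 24 h compound exposure, 37°C; Detection: beta-catenin immunofluorescence imaging with DAPI; Read-out: beta-catenin nuclear/cytoplasmic ratio, % activation.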
RAM network inh: blocks the yeast RAM network; S. cerevisiae dse1pr::URA3 reporter, 5-FOA growth OD615, 2 d; analog-sensitive cbk1-as2 kinase mutant strain; inhibition, % at 50 µM; 190,000 compounds, 1.8% hits;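 active means inhibition above a set limit, 3 SD over mean compound inhibition, cut at about 8.4% in these data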;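 further: inhibition rescues growth on 5-FOA so higher OD means more RAM inhibition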
Hits are given with their value; 0 = inactive; - = no result shown. Only some compounds are listed: those with a hit (about 3.5% of all), similar ones and a draw of the others.

SMILES	Yeast growth inh	MT stabilize HCS	HMGR II inh	Yeast life ext	bCat nuc transl	RAM network inh
O=[N+]([O-])c1ccc(CN2CCCCCC2)s1	54.1	0	0	0	0	0
COCCN=c1scc(-c2cccs2)n1/N=C/c1ccc(O)c(O)c1O	0	0	0	0	0	9.6
COc1ccc(S(=O)(=O)N2CCCC(C(=O)NCCC(C)C)C2)cc1 (stereo not drawn)	-	0	0	-	0	0
CC(N=C1NS(=O)(=O)c2ccccc21)C(=O)N1CCc2ccccc2C1 (stereo not drawn)	-	0	0	-	0	0
S=C(Nc1ccc(Cl)cc1)c1nc2ccccc2s1	0	0	0	0	0	8.4
CCOc1ccc(C2=Nc3ccccc3C(c3ccc(N4CCOCC4)cc3)=NN2)cc1	0	35.3	0	0	-	0
CCSc1ccc2cc(OC)ccc2[n+]1CC	-	0	0	-	0	0
COc1ccc(Cl)cc1N1C(=O)/C(=C\c2sccc2C)N=C1SCC(=O)NC1CC1	0	0	0	0	0	8.6
O=C(N1CCCC1)C(F)(F)Oc1ccc(F)cc1	-	0	0	-	0	0
O=C1C=CCC(/C=C/c2ccccc2)O1 (stereo not drawn)	0	0	0	41.1	-	0
CC(C)N1C/C(=C/c2cccnc2)C(=O)/C(=C/c2cccnc2)C1	0	0	0	40.6	0	0
Cc1ccccc1NC(=O)Cn1nnc(C(=O)NCc2ccco2)c1N	-	0	12.7	-	0	0
COc1ccccc1NC(=O)COC(=O)C12CC3CC(CC(Cl)(C3)C1)C2	-	0	0	-	0	11
O=C1c2ccccc2C(=O)N1CCN1CCCCC1	0	0	18.9	0	0	0
COc1ccc(N=Nc2nc(-c3ccccc3)c(-c3ccccc3)[nH]2)cc1	0	0	0	0	0	11
Cc1cc(N2C(=O)C3C4CCC(C4)C3C2=O)no1 (stereo not drawn)	-	0	0	-	0	0
CC(=O)C1=C(O)C(=O)N(C)C1c1ccccc1F (stereo not drawn)	0	0	16	0	0	0
CN(C)S(=O)(=O)c1ccc(Cl)c(NC(=O)COC(=O)c2ccc3c(c2)NC(=O)CS3)c1	-	-	-	-	0	-
N/C(Cc1ccc([N+](=O)[O-])cc1)=N\OC(=O)COc1ccccc1Cl	0	0	0	0	0	0
O=C(CSc1ccc(Cl)cc1)N1CCN(c2ncc(C(F)(F)F)cc2Cl)CC1	0	0	0	0	0	11.3
COC(=O)c1cccc(S(=O)(=O)N(Cc2ccco2)Cc2cc3ccc(OC)cc3[nH]c2=O)c1	0	0	0	0	0	0
CCN(CC)c1ccc2cc(-c3nc4ccccc4n3C)c(=O)oc2c1	0	29.2	0	0	65.6	0
COc1ccc(N=Cc2nc(-c3ccco3)oc2O)cc1	0	0	11	-	0	0
Cc1cccc(-c2noc(CN(C(=O)/C=C/c3ccccc3Cl)C(C)C)n2)c1	0	0	0	0	0	11
COc1ccccc1C(=O)OCCNC(=O)Cn1cnc2c1c(=O)n(C)c(=O)n2C	-	0	0	-	0	0
SMILES	Yeast growth inh	MT stabilize HCS	HMGR II inh	Yeast life ext	bCat nuc transl	RAM network inh
Cc1ccccc1NC(=O)CSC1=C(C#N)C(c2ccsc2)CC(=O)N1 (stereo not drawn)	0	26	0	0	0	0
NC(=O)CSc1nnc(Cc2ccc3c(c2)OCO3)o1	-	0	0	-	0	0
c1ccc(Oc2cc(-c3ccccc3)nc(-c3ccccc3)n2)cc1	0	0	0	0	0	10.0
COc1ccccc1N(CC(O)COc1ccccc1)S(=O)(=O)c1ccccc1 (stereo not drawn)	0	0	0	0	0	0
CCOC(=O)C(C)Oc1ccc(NC(=O)C(Cl)Cl)cc1 (stereo not drawn)	-	-	-	-	0	-
O=C(O)C/C(=C\c1cccc(NC(=O)c2ccccc2Cl)c1)c1nc2ccccc2s1	-	-	-	-	0	-
CCCCC(=Nc1ccc(N)cc1)C1=C(O)C(C(=O)OC)C(C)(C)CC1=O (stereo not drawn)	0	0	0	72	0	0
O=C(Nc1ccc(F)cc1F)c1csc(-c2ccncc2)n1	-	0	0	-	0	0
Cc1cc(S(=O)(=O)N(Cc2ccccc2)Cc2ccc(N(C)C)cc2)ccc1-n1cnnn1	0	0	0	0	0	0
CC(C)OCCCN1CN(S(=O)(=O)c2ccc(Cl)cc2)c2nc3ccccc3nc21	0	0	0	0	0	0
CC(N=Cc1cccc(O)c1O)c1ccccc1 (stereo not drawn)	96.5	0	0	0	0	0
Cc1ccccc1NC(=O)Cn1nnc(S(=O)(=O)c2ccc(C(C)(C)C)cc2)c1N	0	0	18.2	0	0	0
Cc1cccc(Cn2ncc(Cl)c(Cl)c2=O)c1	49	0	0	0	0	0
